This series in a line: Toxicity liver stage against HepG2, at 10uM. It is filed as cell-based. The arrangement: test concentration 10 uM, cell line HepG2-A16-CD81EGFP. Conditions: human, HepG2-A16-CD81EGFP cells; read-out: INHIBITION
In a few lines:
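Uninfected HepG2-A16-CD81EGFP cells, 3 × 10^3 per well, 1536-well, plated on prespotted compound at 10 μM final, parasite-free screening media added to match infected plates; puromycin 10 μM positive, DMSO 0.5% negative; run in parallel with 48 h PbLuc assay at 37 °C, 5% CO2; viability by CellTiter-Glo luminescence, normalized to controls.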
As to `CCOC(=O)CCC(=O)NC(C)c1ccc(NC(=O)CC)cc1` (stereo not given), the cytotoxicity at 10 µM came to 0.097%.
With `CC(C)CCNC(=O)Cc1cnc(-n2cccc2)s1` the figure was -2.49%; with `CC(C)(C)C1SCC(=O)Nc2c1c(O)nn2C1CCCCC1` (stereo not given), -16.7%; with `Cc1ccc(NC(=O)Nc2cnc(N3CCN(C)CC3)nc2)cc1`, -15.4%.
As for `O=C(NC1CCC1)[C@H]1C[C@H]2NCCO[C@@H]2C1`, the cytotoxicity at 10 µM was -131%.
With `CC(C)(C)C(=O)N1CC[C@@H]2[C@H](CC1)N(S(C)(=O)=O)CCS2(=O)=O` the figure was 0.64%; with `Cc1cccc(CN2C(=O)CCC23CCN(Cc2nccn2C)CC3)n1`, 5.47%.
Then `Cc1c(C)n(CC(O)CN2CCC(C)CC2)c2c(Cl)cccc12` (stereo not given), with -5.12%; and `CCOC(=O)c1cn(CC(O)c2ccccc2OC)nn1` (stereo not given), with -4.06%; and `O=C(c1cnc2ccc(F)cc2c1NCc1ccco1)N1CCCC1`, with -54.5%.
Then `COC1CC2(CCN(Cc3ccc4c(c3)OCO4)CC2)C1`, with 3.07%.
Regarding `O=C1CC(c2ccccc2)C2(CCN(Cc3ccccn3)CC2)N1` (stereo not given), the cytotoxicity at 10 µM turned out to be 3.91%.
With `CCOCC1CN(S(C)(=O)=O)Cc2cnn(C)c21` (stereo not given) the figure was -15.4%; with `CN(C)c1cc(CC(NC(=O)C2CC2)c2ccccc2)nc(C2CC2)n1` (stereo not given), 5.73%; with `Cc1nn(C)cc1S(=O)(=O)N[C@@H]1CCC[C@@H](N2CCCC2)[C@@H]1O`, -3.02%.
Regarding `Cc1nn(C)c(C)c1-c1ccc(=O)n(C(C)C(=O)NC2CC2)n1` (stereo not given), the cytotoxicity at 10 µM is 0.0475%.
Regarding `COCC(=O)N1CCCCC1c1nc(C)c2c(n1)N(C1CC1)C(=O)CC2` (stereo not given), the cytotoxicity at 10 µM is -1%.
Then `CN1CCC(Cc2cc(N(C)C)ncn2)C1` (stereo not given), with 3.19%; and `COc1ccccc1C1(O)CCCN(C(=O)c2cnc(SC)nc2)C1` (stereo not given), with 7.27%.
Then `Fc1ccc(CN2CCC(c3nccnc3-n3ccnc3)CC2)cc1`, with -0.259%; and `CC(C)NC(=O)N1CCN(c2ccc(Cl)nn2)C(=O)C1`, with 5.01%.
Then `O=C(c1cccnc1)N1CCC2(CNS(=O)(=O)c3cnccc3O2)C1` (stereo not given), with 15.7%; and `COc1ccc(CCNC(=O)NCc2cccc(C(N)=O)c2)cc1OC`, with 11.8%.
For `Cc1[nH]nc2ncc(C(=O)N3CCCC3c3noc(C(C)C)n3)cc12` (stereo not given), the cytotoxicity at 10 µM turned out to be 8.38%.
With `NC(=O)C1CCCN(S(=O)(=O)c2cnn(-c3ccccc3)c2)C1` (stereo not given) the figure was -66.6%; with `COc1ccc(CCC2CCCCN2)cc1OC` (stereo not given), 12.1%; with `Cc1ccc(C(C)N(C)C(=O)c2ccc(=O)n(C)c2)s1` (stereo not given), -4.27%.
Then `CCc1cc(=O)[nH]c(-c2ccc(NCCC(C)O)nc2)n1` (stereo not given), with -127%; and `COc1ccc(-c2nnc(C(C)N3CCOCC3)o2)cc1` (stereo not given), with -10.4%; and `CC1CN(Cc2cccc(CNC3CCCC3)c2)CCO1` (stereo not given), with 3.06%.
With `Cc1noc(C(C)N2CCN(Cc3noc(C4CC4)n3)CC2)n1` (stereo not given) the figure was 0.973%.
On to `CC(CC(=O)N1CCN(c2cnccn2)CC1)c1ccc(F)cc1` (stereo not given), for which the cytotoxicity at 10 µM was -48%.
Then `CC(c1ccccn1)N(C)C(=O)CN1CCN(c2ccccn2)CC1` (stereo not given), with 5.1%; and `NC(=O)N1CCCC(C(=O)Nc2cccc(Cl)c2)C1` (stereo not given), with 8.16%; and `COc1cc(OC)cc(N2CCC(NCc3cccs3)C2=O)c1` (stereo not given), with 4.63%.
Then `Cc1ccc(C(=O)NCC(C)CN2CCCC2=O)c(=O)[nH]1` (stereo not given), with -8.57%; and `CC(NC(=O)c1ccc(C#N)cn1)C1(N2CCOCC2)CCCC1` (stereo not given), with 2.54%; and `CC(C)(C)C(=O)NCc1nccn1CCc1ccccc1`, with 3.75%.
With `CC(C)c1nc(C(=O)N2CCOCC2CC(=O)c2ccco2)cs1` (stereo not given) the figure was -7.58%.
On to `c1ccc(OCCN2CCC(n3cncn3)CC2)cc1`, for which the cytotoxicity at 10 µM was -20.7%.
Then `CC(C)N(Cc1ccccn1)C(=O)CCC(=O)c1ccc(F)cc1F`, with -0.535%; and `CN(CC(=O)NC1CC1)C(=O)c1csc(Br)c1`, with -0.872%; and `CC(C)c1ocnc1C(=O)N1CC(=O)Nc2cccnc21`, with 1.56%.
With `CC(C#N)(NC(=O)Cn1cc(I)cn1)C1CC1` (stereo not given) the figure was 15.2%.
Then `CN(C)c1ncc(CNC(=O)Nc2ccccc2C(F)(F)F)n1C`, with -55.3%; and `c1ccc2[nH]c(C3CCN(Cc4nc(C5CC5)no4)CC3)cc2c1`, with 9.02%; and `COc1ccc(-c2nnc(SC(C)C(=O)NC3CC3)[nH]2)c(OC)c1` (stereo not given), with 45.3%.
As for `Cc1nn(CC(=O)N2CCCC2Cn2cccn2)c(C)c1Cl` (stereo not given), the cytotoxicity at 10 µM amounted to 2.27%.
With `CCS(=O)(=O)N1Cc2nccn2CC(Cn2cccn2)C1` (stereo not given) the figure was 10.7%.
With `Cc1nc(COC[C@@H]2CC[C@H]3[C@H](CCN3C(=O)C3CC3)O2)cs1` the figure was -73.9%; with `O=C1CC(c2cccnc2)C2(CCN(C(=O)N3CCOCC3)CC2)N1` (stereo not given), -79.5%; with `CCO[C@@H]1CCN(C(=O)c2cscn2)[C@@H]1Cc1cnn(C)c1`, 4.84%.
Then `CC(=O)NC(C)C1=CCCN(Cc2ccc(C(=O)O)cc2)C1` (stereo not given), with -12.1%; and `COc1cccc2c1OCC(C(=O)NCCCn1nc(C)c(Cl)c1C)C2` (stereo not given), with -4.12%; and `CN1CCC2(CCCN(S(=O)(=O)c3ccc(-c4cnco4)s3)C2)C1` (stereo not given), with -7.56%.
As for `Cc1ccc(NCCCNC(=O)C2CC3(CCNCC3)CN2C)nc1` (stereo not given), the cytotoxicity at 10 µM is 6.07%.
Turning to `Cc1c(-c2ccccc2)ncn1CC(c1cccnc1)N1CCOCC1` (stereo not given), the cytotoxicity at 10 µM stood at 2.11%.
With `CCN1CCN(C(=O)CCC2CCN(C(C)CSC)CC2)CC1` (stereo not given) the figure was -0.0154%.
With `O=C1N(Cc2ccc(F)c(F)c2)CCCC12CCN(C1CCCC1)C2` (stereo not given) the figure was -2.8%; with `O=C(NCC(F)F)c1ccc(S(=O)(=O)N2CCCC(O)C2)cc1` (stereo not given), 1.29%; with `Nc1cc(C(=O)NCC2CCN(CCc3ccccc3)C2)ccn1` (stereo not given), -5.47%.
With `Cc1ncc(CN2CCCC2c2ccc(C(=O)NCc3ccoc3)s2)s1` (stereo not given) the figure was -1.06%.
For the compound `Cc1nc(C2CCN(C(=O)c3ccc(=O)n(C)c3)CC2)c2sccn12`, the cytotoxicity at 10 µM was -5.38%.
Consider `O=C1COc2cc(C(=O)NS(=O)(=O)c3cc(Cl)ccc3Cl)ccc2N1`, for which the cytotoxicity at 10 µM was -7.96%.
For the compound `COc1ccc(C2CCCN2Cc2ccc(S(=O)(=O)N(C)C)o2)cc1` (stereo not given), the cytotoxicity at 10 µM was -5%.
With `CCNc1cc2c(nn1)CCN(C(=O)Cc1ccc(C)s1)C2` the figure was -0.375%; with `CC1CCCN(S(=O)(=O)NCc2ccccc2Cn2cncn2)C1` (stereo not given), 1.55%; with `Cc1cnn(CCC(=O)N2CCCN(c3ccccc3C#N)CC2)c1`, -2.85%.
Then `CN1CCCc2cc(CNC(=O)c3ccc(-n4cnnc4)cc3)ccc21`, with -4.9%; and `O=C(NCCNc1ccc(C(F)(F)F)cn1)c1cc(Cl)ccc1F`, with -8.27%.
With `COc1c(C2CCCN2C(=O)c2ccc(O)nc2)c(C)nn1C` (stereo not given) the figure was 2.63%.
With `Cc1nc2ccccc2nc1CN1CCCCC1Cn1cncn1` (stereo not given), the cytotoxicity at 10 µM is -7.36%.
With `Cc1cc(C[S+]([O-])CC(=O)NCc2cccs2)no1` (stereo not given) the figure was -12.3%.
For the compound `Cc1ccc(NC2CCN(C(=O)c3cccn3C)CC2)nn1`, the cytotoxicity at 10 µM is -3.76%.
Then `COc1cc(CNC2CCc3nc(C)nn3C2)cc2c1OCCO2` (stereo not given), with -9.16%; and `Cc1nccn1C1CCCN(C(=O)c2ccc(N(C)C)nc2)C1` (stereo not given), with -7.62%.
With `O=S(=O)(N(Cc1ccccn1)C1CC1)N1CCCC1c1ccco1` (stereo not given), the cytotoxicity at 10 µM was -3.73%.
Then `Cc1cnn(CC2CCCCN2Cc2nnc(-c3ccco3)o2)c1` (stereo not given), with -10.4%; and `Cc1cc(C(=O)O)cc(S(=O)(=O)Nc2ccc3c(c2)OCO3)c1C`, with 0.89%; and `COc1cc(C)nc(N2CCN(C(=O)CNC(C)(C)C)CC2)n1`, with -7.67%.
With `CN(C)c1cc(CNC(=O)c2ccc(F)cc2F)ccn1` the figure was -4.82%; with `COc1cc2c(cc1CNC(Cc1cccs1)c1nccs1)OCCO2` (stereo not given), -1.6%.
Then `CC(C)C(=O)N1C[C@H]2CCCN[C@H]2C1`, with 1.55%; and `C[C@@H]1CN(Cc2cccnc2)C[C@]12CCN(CCN1CCCC1)C2=O`, with -6.04%; and `Cc1cccc(CN2CCC3(CC2)NC(=O)CC3c2ccccc2)n1` (stereo not given), with -0.508%.
For the compound `CC1=N[C@@]2(CC[C@@H]3CN(CC(=O)N(C)C)C[C@@H]32)C(=O)N1CC1CC1`, the cytotoxicity at 10 µM is -3.9%.
`O=C1COC2(COCCN(Cc3cccnc3)C2)CN1c1ccccc1` (stereo not given): the cytotoxicity at 10 µM was determined as 9.72%.
Then `CCN(CC)Cc1cn2c(n1)CN(C(=O)c1cnccn1)CC2`, with 6.15%; and `Cc1ccc(CN2CCc3nnc(CN4CCCC4=O)n3CC2)s1`, with 1.02%.
With `O=C(NCc1ccccn1)[C@H]1COC[C@H]2CN(CC3CC3)C[C@H]21` the figure was -80.8%.
Then `Cc1noc(C)c1CN1CC[C@H]2OCC[C@@]2(C(=O)N2CCCO2)C1`, with 1.59%; and `Cc1cccc(CN2C[C@@H]3CN(C4CCOCC4)C[C@@H]3C2=O)c1`, with -130%.
In the case of `CN(C)C(=O)N1CCO[C@@H]2CC(COCc3cccnc3)C[C@H]21` (stereo not given in full), the cytotoxicity at 10 µM was 8.61%.
With `O=C(Nc1ccccc1)N1CCn2nnc(COc3cccnc3)c2C1` the figure was -2.03%.
In the case of `CCOCC1CN(CCN2CCCCC2)Cc2cnn(C)c21` (stereo not given), the cytotoxicity at 10 µM is -99.9%.

For the origin of these results see ChEMBL document CHEMBL4513216, “Probing the Open Global Health Chemical Diversity Library for Multistage-Active Starting Points for Next-Generation Antimalarials” (ACS Infect Dis, 2020).
